Test [1] can be described thus: Duration of action where maximum inhibition of LTB4 formation is achieved at 1 mg/kg po. On the set-up: dose 1 mg/kg. The settings on record: Canis lupus familiaris. Type of test: functional, organism-based. The method, boiled down:
(§1)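 Beagle dogs (8–15 kg, fasted 16–18 h, water allowed) dosed by oral intubation as suspension in 3% cornstarch/0.33% Tween 80/5% PEG 400 in water, 5 mL/kg. Jugular blood at -1, 0, 0.25, 0.5, 1, 3, 6, 9, 24 h; 1-mL aliquots stimulated 15 min at 37 °C with A23187 100 μM plus fMLP 10 μM (final); plasma LTB4 by RIA. DA read graphically: time from maximum inhibition to 50% of maximum.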

Test [2] concerns the target T1, Polyunsaturated fatty acid 5-lipoxygenase (Homo sapiens) (UniProt P09917).
T1 sequence (whole entry): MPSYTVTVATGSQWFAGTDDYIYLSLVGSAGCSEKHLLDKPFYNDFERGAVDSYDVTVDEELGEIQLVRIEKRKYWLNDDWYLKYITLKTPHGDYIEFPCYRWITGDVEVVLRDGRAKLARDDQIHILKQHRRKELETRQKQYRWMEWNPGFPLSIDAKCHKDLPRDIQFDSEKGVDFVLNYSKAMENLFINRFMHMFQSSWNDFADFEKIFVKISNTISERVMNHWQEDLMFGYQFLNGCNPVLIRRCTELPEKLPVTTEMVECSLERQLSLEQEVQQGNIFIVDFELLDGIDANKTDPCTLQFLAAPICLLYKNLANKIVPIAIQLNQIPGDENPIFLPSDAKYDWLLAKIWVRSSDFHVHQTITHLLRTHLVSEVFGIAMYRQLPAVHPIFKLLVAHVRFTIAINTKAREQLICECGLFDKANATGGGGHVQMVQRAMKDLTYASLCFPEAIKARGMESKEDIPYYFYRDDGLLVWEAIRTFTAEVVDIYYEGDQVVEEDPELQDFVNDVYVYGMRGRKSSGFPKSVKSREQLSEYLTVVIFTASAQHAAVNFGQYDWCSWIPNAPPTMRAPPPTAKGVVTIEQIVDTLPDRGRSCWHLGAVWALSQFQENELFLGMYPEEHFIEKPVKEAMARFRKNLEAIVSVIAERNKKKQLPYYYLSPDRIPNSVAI
As to the kind of experiment: Ex vivo inhibition of LTB4 production by measurement of A-23187-stimulated LTB-4 production in dog blood at 1 mg/kg po. It counts as functional, organism-based. On the set-up: dose 1 mg/kg. The settings on record: Canis lupus familiaris, target entry is the homologue from another species. Put shortly:
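Fasted beagles (8–15 kg) dosed orally by intubation, suspension in 3% cornstarch with 0.33% Tween 80 and 5% PEG 400, 5 mL/kg. Blood at -1, 0, 0.25–24 h stimulated ex vivo with A23187 100 μM + fMLP 10 μM final, 15 min, 37 °C; plasma LTB4 by RIA; percent inhibition relative to mean predose (-1, 0 h) values.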

Test [3] in a line: Duration of action where maximum inhibition of LTB4 formation is achieved at 3 mg/kg po. On the set-up: dose 3 mg/kg. The following applies: Canis lupus familiaris. It counts as functional, organism-based. The method, boiled down: as §1
The test system of test [4] is Arachidonate 5-lipoxygenase (Canis lupus familiaris). As to the kind of experiment: Ex vivo inhibition of LTB-4 determined by measurement of A-23187-stimulated LTB-4 production in dog blood at 3 mg/kg po. The following applies: target entry is the homologue from another species.
Test [5] deals with T2, Polyunsaturated fatty acid lipoxygenase ALOX12 (Homo sapiens, UniProt P18054).
T2 sequence (P18054 whole entry): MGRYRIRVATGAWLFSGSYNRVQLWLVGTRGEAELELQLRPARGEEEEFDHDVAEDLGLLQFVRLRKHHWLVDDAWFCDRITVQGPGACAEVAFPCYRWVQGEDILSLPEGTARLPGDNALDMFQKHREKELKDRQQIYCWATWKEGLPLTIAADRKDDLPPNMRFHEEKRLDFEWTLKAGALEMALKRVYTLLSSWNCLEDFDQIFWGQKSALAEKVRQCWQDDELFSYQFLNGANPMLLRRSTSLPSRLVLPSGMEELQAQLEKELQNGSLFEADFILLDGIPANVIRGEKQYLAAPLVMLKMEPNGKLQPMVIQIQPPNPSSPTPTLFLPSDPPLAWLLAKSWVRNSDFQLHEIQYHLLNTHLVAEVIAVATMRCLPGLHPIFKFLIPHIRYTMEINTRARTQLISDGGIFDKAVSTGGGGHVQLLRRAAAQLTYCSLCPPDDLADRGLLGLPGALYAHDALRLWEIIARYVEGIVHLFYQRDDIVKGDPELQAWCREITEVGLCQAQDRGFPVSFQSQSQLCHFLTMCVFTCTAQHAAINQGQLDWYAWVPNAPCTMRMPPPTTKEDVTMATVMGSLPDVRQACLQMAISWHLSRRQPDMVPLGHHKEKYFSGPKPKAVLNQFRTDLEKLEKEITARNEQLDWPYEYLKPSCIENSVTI
As to the kind of experiment: Inhibitory concentration against human platelet 12-lipoxygenase. Type of test: functional. The method, boiled down:
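Cytoplasmic fraction of lysed human platelets, diluted to give 50% AA conversion, preincubated with inhibitor 5 min at 37 °C in 0.1 M Tris-HCl pH 8.0 with 1 mM glutathione and 10 μM indomethacin. 1-[14C]AA added, 15 min at 37 °C; 12-HETE separated by TLC and counted.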

A short description of test [6]: Duration of action is where maximum inhibition of LTB4 formation is achieved at 1 mg/kg po. It counts as functional, organism-based. Set-up: dose 1 mg/kg. The following applies: Canis lupus familiaris. Put shortly:
as §1

The target of test [7] is T1, Polyunsaturated fatty acid 5-lipoxygenase (Homo sapiens). Kind of test: Ex vivo inhibition of LTB-4 determined by measurement of A-23187-stimulated LTB-4 production in dog blood at 1 mg/kg iv. Type of test: functional, organism-based. On the set-up: dose 1 mg/kg. Put shortly: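 Beagles (8–15 kg, fasted 16–18 h) given iv forearm bolus in DMA/PEG 400 (25:75), 0.1 mL/kg. Jugular blood (serine/heparin) sampled -1 to 24 h; 1-mL aliquots stimulated with A23187 100 μM + fMLP 10 μM final for 15 min at 37 °C, one aliquot unstimulated. Plasma LTB4 by RIA; inhibition versus mean of -1 and 0 h predose values.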

A short description of test [8]: Duration of action where maximum inhibition of LTB4 formation is achieved at 1 mg/kg iv. It counts as functional, organism-based. Set-up: dose 1 mg/kg. The following applies: Canis lupus familiaris. Put shortly: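 Beagle dogs (8–15 kg, fasted) given iv bolus in forearm in DMA/PEG 400 (25:75), 0.1 mL/kg. Blood at -1, 0, 0.08, 0.25, 0.5, 1, 3, 6, 9, 24 h; aliquots stimulated with A23187 100 μM + fMLP 10 μM final, 15 min, 37 °C; plasma LTB4 by RIA. DA taken graphically from maximum inhibition to 50%-of-maximum level.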

Test [9] can be described thus: Duration of action where maximum inhibition of LTB4 formation is achieved at 10 mg/kg po. Type of test: functional, organism-based. On the set-up: dose 10 mg/kg. The following applies: Canis lupus familiaris. Put shortly:
as §1

Test [10] concerns Arachidonate 5-lipoxygenase (Canis lupus familiaris). As to the kind of experiment: Ex vivo inhibition of LTB-4 determined by measurement of A-23187-stimulated LTB-4 production in dog blood at 10 mg/kg po. The following applies: target entry is the homologue from another species.
Test [11] concerns the target T3, Prostaglandin G/H synthase (cyclooxygenase) (Ovis aries, UniProt P05979+P79208).
T3 sequence (P05979 whole entry): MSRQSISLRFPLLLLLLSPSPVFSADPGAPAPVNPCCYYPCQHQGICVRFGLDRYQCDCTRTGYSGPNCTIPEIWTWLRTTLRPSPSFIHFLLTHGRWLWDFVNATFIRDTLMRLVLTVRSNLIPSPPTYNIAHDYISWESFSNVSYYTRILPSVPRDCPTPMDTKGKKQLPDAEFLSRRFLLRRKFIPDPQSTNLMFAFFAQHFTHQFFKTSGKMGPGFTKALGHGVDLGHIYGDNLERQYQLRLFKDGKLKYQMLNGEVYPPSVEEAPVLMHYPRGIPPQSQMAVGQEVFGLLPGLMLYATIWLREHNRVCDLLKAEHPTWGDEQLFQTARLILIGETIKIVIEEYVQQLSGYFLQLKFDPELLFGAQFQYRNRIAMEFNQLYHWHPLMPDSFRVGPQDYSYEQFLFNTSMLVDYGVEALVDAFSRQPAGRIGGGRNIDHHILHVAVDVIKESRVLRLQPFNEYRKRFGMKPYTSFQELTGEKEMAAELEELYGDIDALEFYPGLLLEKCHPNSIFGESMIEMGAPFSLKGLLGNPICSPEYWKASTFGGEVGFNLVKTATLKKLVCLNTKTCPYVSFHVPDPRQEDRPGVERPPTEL
T3 sequence (P79208 whole entry): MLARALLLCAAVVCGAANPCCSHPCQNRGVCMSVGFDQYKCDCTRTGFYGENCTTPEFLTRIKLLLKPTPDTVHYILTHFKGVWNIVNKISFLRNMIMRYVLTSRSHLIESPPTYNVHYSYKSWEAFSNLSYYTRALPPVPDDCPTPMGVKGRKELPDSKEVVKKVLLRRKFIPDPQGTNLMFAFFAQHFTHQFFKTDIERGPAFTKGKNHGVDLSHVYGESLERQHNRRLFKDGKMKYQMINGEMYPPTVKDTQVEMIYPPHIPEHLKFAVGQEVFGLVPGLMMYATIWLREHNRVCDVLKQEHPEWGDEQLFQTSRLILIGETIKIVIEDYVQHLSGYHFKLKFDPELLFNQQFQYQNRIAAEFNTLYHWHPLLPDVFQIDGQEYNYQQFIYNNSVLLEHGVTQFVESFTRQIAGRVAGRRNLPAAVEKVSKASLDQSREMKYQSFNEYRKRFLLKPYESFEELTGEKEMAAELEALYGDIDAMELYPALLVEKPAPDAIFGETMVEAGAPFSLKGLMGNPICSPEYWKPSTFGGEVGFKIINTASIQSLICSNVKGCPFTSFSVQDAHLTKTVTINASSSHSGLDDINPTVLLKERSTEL
Kind of test: Inhibitory concentration against sheep seminal vesicle Prostaglandin G/H synthase. Type of test: functional, tissue-based. The method, boiled down:
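Lyophilized sheep seminal vesicle microsomes as cyclooxygenase source; conversion of [14C]AA to PGE2 with compounds over a wide concentration range in 0.1 M Tris-HCl pH 8.4 (or 1% ethanol). PGs extracted into ethyl acetate, separated by TLC, PGE2 zones counted by scintillation.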

Bounds are passed on as bounds.

By inhibition is commonly meant the drop in the measured response relative to a control, in per cent. Turning to `CC1(C)Oc2ccc(Oc3ccccc3)cc2C=C1CN(O)C(N)=O`, in test [1], the Duration came out at 2.6 h. The inhibition in [2] came to 65%.
On the same counts, the results for `NC(=O)N(O)CC1=Cc2cc(-c3ccccc3)ccc2OC1` are 1 h and 60%.
On to `CCCCCCOc1ccc2c(c1)C=C(CN(O)C(N)=O)CO2`, for which the Duration in test [3] is 2.2 h. This compound gave an inhibition in [4] of 60%.
As a reminder, the IC50 is the concentration needed to halve the response being measured. Higher therefore signals weaker potency. With `NC(=O)N(O)CC1=Cc2cc(Oc3ccccc3)ccc2OC1`, the IC50 in test [5] amounted to 0.64 µM. The results for the Duration in test [6] and in [3] were 14 h and 35 h, respectively. Besides, the inhibition in [7] and in [2] was greater than 95% each time.
Take `NC(=O)N(O)CC1=Cc2cc(OCCCc3ccccc3)ccc2OC1`: the Duration in test [1] was 4 h; in test [3] it was greater than 6 h. Moreover, the inhibition in [2] was greater than 90%; in test [4], greater than 95%.
Take `NC(=O)N(O)CC1=Cc2cc(OCc3ccccc3)ccc2OC1`: the figures for the Duration in test [6], in [8] and in test [9] were 5 h, 19 h and greater than 6 h, respectively. In addition, the inhibition in test [7] is greater than 95%; in test [2], 59%; in [4] it was greater than 95%; in test [10], greater than 95%.
On to `CNC(=O)N(O)CC1=Cc2cc(Oc3ccccc3)ccc2OC1`, for which the Duration in test [8] was 8.4 h; in [1], 11 h. Further, the inhibition in test [7] and in test [2] was greater than 95% in each case.
Consider `C=CCNC(=O)N(O)CC1=Cc2cc(Oc3ccccc3)ccc2OC1`, for which the Duration in test [6] stood at 4.2 h. The inhibition in [2] came to 80%.
In [6], `NC(=O)N(O)CC1=Cc2cc(Oc3ccc(F)cc3)ccc2OC1` showed a Duration of 13 h. Also, the inhibition in test [7] and in test [2] was greater than 95% each time.
`CC(c1cc2ccccc2s1)N(O)C(N)=O` (stereo not drawn) [ZILEUTON] had a half-maximal inhibitory concentration (IC50) in test [5] of 55 µM.
Consider `CCNC(=O)N(O)CC1=Cc2cc(Oc3ccccc3)ccc2OC1`, for which the Duration in test [8] is 5.1 h; in [1], 3.8 h. Also, the inhibition in [7] is greater than 95%; in [2] it was 60%.
With `CNC(=O)N(O)CC1=Cc2cc(Oc3ccc(F)cc3)ccc2OC1`, the IC50 in [5] is 0.41 µM; in test [11], greater than 100 µM. For the same compound, the results for the Duration in test [6], in test [8] and in test [3] were 15 h, 20 h and 42 h, respectively. For the same compound, the inhibition in [7] and in [2] was greater than 95% throughout.
The compound `NC(=O)N(O)CC1=Cc2cc(Br)ccc2OC1` came in with a Duration in test [9] of 3.8 h. Also, the inhibition in test [10] was greater than 95%.
`CC1Oc2ccc(OCc3ccccc3)cc2C=C1CN(O)C(N)=O` (stereo not drawn) returned a Duration in [1] of 2.8 h. In [2], this compound gave an inhibition of 91%.
In the case of `NC(=O)N(O)CC1COc2ccc(Oc3ccccc3)cc2C1` (stereo not drawn), the Duration in test [8] was 7.4 h; in test [1] it was 4.8 h. Moreover, the inhibition in test [7] and in [2] was greater than 95% throughout.
For `COc1ccc2c(c1)C=C(CN(O)C(N)=O)CO2`, the Duration in test [8] is 1.2 h; in [9], greater than 6 h.
For `CCCNC(=O)N(O)CC1=Cc2cc(Oc3ccccc3)ccc2OC1`, the Duration in [8] is 8.1 h. This compound returned an inhibition in [7] greater than 95%.
On to `CC1Oc2ccc(Oc3ccccc3)cc2C=C1CN(O)C(N)=O` (stereo not drawn), for which the Duration in test [8] is 5 h; in test [1], 9 h. Further, the inhibition in test [7] and in [2] was greater than 95% throughout.
On to `NC(=O)N(O)CC1=Cc2cc(OCc3ccc(C(F)(F)F)cc3)ccc2OC1`, for which the values for the Duration in test [8] and in test [9] were 3 h and greater than 6 h, respectively. Also, the values for the inhibition in [7] and in test [10] were 82% and greater than 95%, respectively.
